FAS-TE inh = inhibitors of human fatty acid synthase thioesterase domain; recombinant FAS-TE, OMFH fluorogenic substrate, fluorescence endpoint; inhibition, % at 15 µM; P49327; 0.67% of 360,000 active;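 active = compounds whose normalised, plate-corrected inhibition of enzyme fluorescence in the single-dose primary screen is 50% or more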;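 note: 0% = DMSO with enzyme and 100% = substrate without enzyme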
STEP block = STEP (human) phosphatase inhibition; recombinant STEP, OMFP fluorogenic substrate, fluorescence; inhibition, % at 20 µM; 0.25% of 360,000 active; AID 588621;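 active = inhibition at 20 µM, scaled per plate between control wells, above about 37%, limit read from the data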;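 note: 0% = DMSO with enzyme and substrate and 100% = substrate only without enzyme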
Target sequence (P54829 whole entry, looked up): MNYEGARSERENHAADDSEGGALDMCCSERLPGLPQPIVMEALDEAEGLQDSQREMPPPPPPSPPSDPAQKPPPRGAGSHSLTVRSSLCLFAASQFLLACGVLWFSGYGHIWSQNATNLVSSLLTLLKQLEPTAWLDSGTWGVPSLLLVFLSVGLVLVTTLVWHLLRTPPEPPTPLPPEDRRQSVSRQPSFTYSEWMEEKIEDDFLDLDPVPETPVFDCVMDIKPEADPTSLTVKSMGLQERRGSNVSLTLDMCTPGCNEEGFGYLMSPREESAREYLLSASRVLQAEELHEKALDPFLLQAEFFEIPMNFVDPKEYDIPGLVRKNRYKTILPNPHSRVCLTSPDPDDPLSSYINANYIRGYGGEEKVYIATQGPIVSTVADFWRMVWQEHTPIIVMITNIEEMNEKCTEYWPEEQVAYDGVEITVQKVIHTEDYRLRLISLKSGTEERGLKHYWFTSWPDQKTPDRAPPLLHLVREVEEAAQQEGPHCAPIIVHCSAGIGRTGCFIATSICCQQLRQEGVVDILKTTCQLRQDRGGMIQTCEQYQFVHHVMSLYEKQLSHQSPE
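Test system: STEP tyrosine phosphatase / Reagent: OMFP at 25 µM / Doses: 20 µM, 1% DMSO / Read-out: percent inhibition scaled to no-enzyme and uninhibited-enzyme controls, plate-pattern corrected / Detection: FITC-channel fluorescence of OMFP product / Medium: Bis-Tris buffer pH 6.0, 2.5 mM DTT, 0.005% Tween 20 / Schedule: 20 min at room temperature, dark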
SUMO1 PPI mod = SUMO1-SIM interaction modulation. inhibition, % at 20 µM. SUMO1 binding to a labelled peptide, TR-FRET, 1 h. 0.33% of 360,000 active; in the data active = inhibition above about 37%
Target sequence (P63165 whole entry, looked up): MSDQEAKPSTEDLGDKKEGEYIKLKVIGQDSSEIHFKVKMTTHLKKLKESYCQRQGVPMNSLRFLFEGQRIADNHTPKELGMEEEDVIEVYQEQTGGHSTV
Scp1 inh = inhibitors of human Scp-1 phosphatase; inhibition, % at 20 µM; AID 493091; 0.88% of 340,000 active; Recombinant Scp1, phosphopeptide, malachite green phosphate absorbance;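 active = inhibition above about 50% at 20 µM, limit read from the data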;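 note: plate controls were DMSO wells with enzyme for no effect and wells lacking enzyme for full effect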
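Assay system: SCP-1 catalytic fragment, aa 76-261 | Buffer or medium: Tris acetate buffer pH 5.5 with MgCl2 and Tween-20 | Compound: One concentration, 20 µM, with 1.0% DMSO | Also added: Phospho 17-mer peptide substrate | Signal: Absorbance at 630 nm | Incubation: 45 min enzyme reaction at room temperature | Measure: % inhibition of SCP-1 phosphate liberation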
LMPTP block = blocks human LMPTP phosphatase. inhibition, % at 20 µM. P24666. recombinant LMPTP-A, OMFP fluorogenic substrate, fluorescence intensity. 0.22% of 360,000 active;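 active = compounds that cut the enzyme signal by at least half of the control window in the single-dose screen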;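 note: plate controls were DMSO wells with enzyme plus substrate for no effect and substrate without enzyme for full effect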
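Test system – LMPTP-A enzyme · Amount – LMPTP-A at 0.625 nM final in the reaction · Buffer or medium – Bis-Tris pH 6.0, DTT, detergent · Reagent – OMFP 400 µM · Doses – single 20 µM dose · Schedule – reaction 50 min, room temperature, dark · Detection – fluorescence intensity of OMFP turnover product · Evaluation – percent inhibition versus substrate-only and uninhibited controls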
Starred values were filed as active, the others as inactive; nt = no result shown. Compounds with a hit are over-represented: about 1.9% of the library has one in this group of screens.

SMILES | FAS-TE inh | STEP block | SUMO1 PPI mod | Scp1 inh | LMPTP block
CCN(CC)S(=O)(=O)c1cc(NC(=O)Cn2ncc(Cl)c(Cl)c2=O)ccc1C | 5 | -1 | -1 | 89* | 24
O=C(c1ccccc1)c1c2c(cc3sc4ccccc4[n+]13)-c1cccc3cccc-2c13 | -168 | 3 | -18 | -4 | 69*
CCc1nc(N)nc(N)c1-c1ccc(Cl)cc1 | -6 | 0 | 8 | -1 | 56*
CNC(=O)c1ccsc1NC(=O)CS(=O)(=O)c1ccc(Cl)cc1 | -6 | 2 | 1 | -5 | 1
CCCCN1C(=O)C(C(=O)OCc2ccccc2)CC2=C1CCCC2=O (configuration not stated) | -3 | -2 | 1 | 8 | -1
O=C(N/N=C/c1ccccc1O)c1cccc(C(F)(F)F)c1 | 20 | 5 | 4 | 53* | 20
CCCn1cnc2c(sc3nc4c(cc32)CSC(C)(C)C4)c1=O | 4 | -2 | 2 | 23 | -1
COc1ccc(Cc2c3cc(OC)c(OC)cc3cc[n+]2C)cc1OC | -1 | 0 | -10 | 101* | 0
N#Cc1c(C(F)(F)F)cc(-c2cccs2)nc1SCC(=O)O | 18 | 1 | -11 | -4 | -1
O=[N+]([O-])c1ccccc1S(=O)(=O)N1CCN(Cc2ccc3c(c2)OCO3)CC1 | 20 | -1 | -5 | -1 | -1
Cc1ccc(NC(=O)c2ccc(Br)o2)cc1S(=O)(=O)N(C)C | 5 | -2 | 5 | -2 | 1
O=C1CC(c2ccco2)Cc2nc(Nc3nc(-c4ccccc4)c4ccccc4n3)ncc21 (configuration not stated) | 7 | 2 | 5 | 25 | 61*
CCCCCOc1ccc(C2C(C(=O)c3ccc(C)o3)=C(O)C(=O)N2c2cc(C)on2)cc1 (configuration not stated) | -10 | 4 | 4 | -22 | 50*
COc1ccccc1/C=C/C=N/NC(=O)c1cc(-c2ccco2)[nH]n1 | 2 | -1 | 22 | -1 | 67*
CC(C)C(=O)NNS(=O)(=O)c1ccccc1 | -6 | 2 | 44* | 4 | -1
Cc1cc(O)c(NC(=O)c2cc([N+](=O)[O-])ccc2Cl)cc1C | 38 | -2 | -6 | 4 | 0
Cc1c(N2C(=O)c3ccc4c5c(ccc(c35)C2=O)CC4)c(=O)n(-c2ccccc2)n1C | -7 | 7 | -5 | 65* | 52*
Cc1ccc(C)n1Cc1ccc(C(=O)O)cc1 | -6 | 93* | 23 | 114* | 21
Cc1cccc(C)c1-n1nnnc1C(c1ccnc2ccccc12)N1CCN(c2ccccc2F)CC1 (configuration not stated) | 40 | nt | -2 | nt | -1
O=C(N/N=C/c1cccc([N+](=O)[O-])c1)c1cc(-c2ccc3c(c2)OCO3)n[nH]1 | 7 | 4 | 73* | 11 | 5
O=C(Nc1cccc(NC(=O)c2cccc([N+](=O)[O-])c2)n1)c1cccc([N+](=O)[O-])c1 | 1 | -2 | -1 | -2 | 8
CCOC(=O)C1(CCCc2ccccc2)CCN(C(=O)c2cc(C)nn2CC)CC1 | 3 | -1 | 43* | -5 | 0
Cc1cccc(OC(=O)c2ccc3c(=O)n4c(nc3c2)CCC4)c1 | 6 | -1 | -3 | nt | 3
Cc1cc(-c2ccc([N+](=O)[O-])cc2)cc(C)n1 | 5 | -2 | -33 | -8 | -1
Cc1cccc2nc(-c3ccccc3)nc(N[C@@H](CO)c3ccccc3)c12 | 23 | 2 | -3 | -11 | 54*
SMILES | FAS-TE inh | STEP block | SUMO1 PPI mod | Scp1 inh | LMPTP block
Cc1cc(C(=O)N/N=C/c2cc(N=Nc3ccccc3)ccc2O)n[nH]1 | 12 | 6 | -6 | 64* | 6
COc1ccccc1-c1ccc2c(c1)C(C)(Cc1ccc(F)c(Cl)c1)C(=O)N2 (configuration not stated) | 26 | 1 | 2 | nt | 4
COc1cccc(Cn2c(N)c(C#N)c3nc4ccccc4nc32)c1OC | 18 | 2 | 40* | 6 | 9
CC(C)(C)NC(=O)C[C@H]1C[C@H](C(=O)N2CCOCC2)[C@@]2(CCC3CCCC3)c3[nH]c4ccc(Cl)cc4c3CCN2C1=O | 89* | -2 | -4 | 15 | 0
Cc1cc(-c2ccco2)c(C#N)c2nc3ccccc3n12 | -24 | 25 | 30 | 66* | 73*
N[C@@H](Cc1cc(I)c(Oc2cc(I)c(O)c(I)c2)c(I)c1)C(=O)O | nt | nt | nt | 32 | nt
CC(C)Cc1ccc(-c2cc3nc(NCCc4ccc(S(N)(=O)=O)cc4)ccn3n2)cc1 | 18 | -1 | -44 | nt | 5
CCOc1cc(/C=N/NC(=O)C(=O)NCCCOC(C)C)cc(Br)c1O | -8 | 0 | -2 | -9 | -4
C[C@@H]1CN([C@@H](C)CO)C(=O)c2cc(NC(=O)Nc3ccc4c(c3)OCO4)ccc2O[C@H]1CN(C)S(=O)(=O)c1ccc(F)cc1 | 5 | 2 | -9 | 1 | 0
OC(COCC(F)(F)C(F)(F)C(F)(F)C(F)F)Cn1c2ccc(Cl)cc2c2cc(Cl)ccc21 (configuration not stated) | 56* | -3 | -2 | -10 | 6
O=C1CCCN1CCCNS(=O)(=O)c1ccccc1 | -7 | 0 | 3 | -8 | 0
FC(F)(F)c1cccc(Oc2cc(C(F)(F)F)nc(-c3ccccn3)n2)c1 | -4 | 2 | 54* | -10 | 1
CCc1nnc(NC(=O)CSc2sc3c(O)cc(=O)[nH]c3c2C#N)s1 | -4 | 33 | 40* | 95* | 32
COc1ccc(S(=O)(=O)NCc2cc(=O)n(C)c(=O)n2C)cc1C | -2 | -3 | 1 | -3 | -2
CCCCc1ccc(NC(=O)c2cnccn2)cc1 | 6 | 0 | 2 | -1 | 0
COc1ccc(CC(N)c2csc(Nc3cc(NCc4ccco4)ncn3)n2)cc1 (configuration not stated) | -11 | -4 | 7 | nt | 0
Cn1nc(C(C)(C)C)cc1C(=O)N1CCCC(c2cc(C(=O)NCc3ccccc3)no2)C1 (configuration not stated) | -3 | 0 | -3 | nt | 0
Cc1ccc(C)n1-c1sccc1C(=O)O | -2 | 75* | 66* | 80* | 40
Cc1ccc(-c2nc(Nc3cccc(O)c3)c3ccccc3n2)cc1 | 30 | -4 | 3 | -10 | 18
CCCCSCc1ccc(C(=O)O)o1 | -6 | 1 | 0 | 2 | 1
COc1ccccc1-c1sc2cc3c(cc2c1-c1ccc2c(c1)OCO2)OCO3 | 29 | -3 | -6 | 68* | 2
Cc1cccc(Nc2cc(C)c3c(O)cccc3n2)c1C | -3 | 5 | -4 | -12 | 69*
O=[N+]([O-])c1ccc(CN2CC(N3CCCC3)CS2(=O)=O)cc1 (configuration not stated) | -6 | -2 | -13 | nt | 1
CCCN1CCN(C(=O)Cn2cnc3sc(C)c(S(=O)(=O)N4CCC(C)CC4)c3c2=O)CC1 | 2 | -2 | 48* | -6 | -1

Assay outcomes from PubChem BioAssay.
